According to ChEMBL document CHEMBL3352616, “Quinazoline-sulfonamides with potent inhibitory activity against the α-carbonic anhydrase from Vibrio cholerae” (Bioorg Med Chem, 2014):

Assay: Inhibition of Vibrio cholerae alpha-carbonic anhydrase preincubated for 15 mins by stopped-flow CO2 hydration assay
Procedure, shortened: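 Stopped-flow CO2 hydration assay, phenol red 0.2 mM read at 557 nm, 20 mM Hepes pH 7.4 with 20 mM NaBF4 for ionic strength. Initial rates followed 10–100 s, CO2 1.7–17 mM. Inhibitor (10 mM DMSO stock, buffer dilutions down to 0.01 nM) preincubated with enzyme 15 min at RT. Uncatalyzed rate subtracted; Ki by nonlinear least squares and Cheng–Prusoff, mean of ≥3 determinations.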

Row | Structure (SMILES) | Ki [nM]
1 | COc1ccc2nc(SCC(=O)Nc3ccc(S(N)(=O)=O)cc3)n(Cc3ccccc3)c(=O)c2c1 | > 10000
2 | Cc1cccc2nc(SCC(=O)Nc3ccc(S(N)(=O)=O)cc3)n(Cc3ccccc3)c(=S)c12 | 7.7
3 | C=CCn1c(SCC(=O)Nc2ccc(S(N)(=O)=O)cc2)nc2ccc(C)cc2c1=O | 6
5 | NS(=O)(=O)c1ccc(NC(=O)CSc2nc3ccc([N+](=O)[O-])cc3c(=O)n2Cc2ccccc2)cc1 | > 10000
6 | COc1cccc2c(=S)n(Cc3ccccc3)c(SCC(=O)Nc3ccc(S(N)(=O)=O)cc3)nc12 | 7.9
7 | Cc1cccc2c(=S)n(Cc3ccccc3)c(SCC(=O)Nc3ccc(S(N)(=O)=O)cc3)nc12 | 8.7
8 | Cc1ccc2nc(SCC(=O)Nc3ccc(S(N)(=O)=O)cc3)n(Cc3ccccc3)c(=S)c2c1 | 5.5
9 | COc1cccc2c(=O)n(Cc3ccccc3)c(SCC(=O)Nc3ccc(S(N)(=O)=O)cc3)nc12 | > 10000
10 | Cc1cccc2c(=O)n(Cc3ccccc3)c(SCC(=O)Nc3ccc(S(N)(=O)=O)cc3)nc12 | 8.5
11 | C=CCn1c(SCC(=O)Nc2ccc(S(N)(=O)=O)cc2)nc2ccc([N+](=O)[O-])cc2c1=O | 6.6
12 | Cc1ccc2nc(SCC(=O)Nc3ccc(S(N)(=O)=O)cc3)n(Cc3ccccc3)c(=O)c2c1 | 2.7
13 | NS(=O)(=O)c1ccc(NC(=O)CSc2nc3ccc([N+](=O)[O-])cc3c(=S)n2Cc2ccccc2)cc1 | > 10000
